The species entered for test [1] is Rattus norvegicus. Briefly: Inhibition of soluble guanylyl cyclase in rat aortic smooth muscle cells assessed as inhibition of SNP-stimulated cGMP formation at 0.1 uM by immunoassay. In a few lines: (§1)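 Rat aortic smooth muscle cells were grown in high-glucose DMEM with 10% foetal calf serum plus penicillin/streptomycin, and passages 3–4 were used at confluence. Cells were pretreated with IBMX (1 mM, 5 min) to block phosphodiesterase, then exposed to compound for 20 min with IBMX still present. They were then stimulated with SNP for 15 min, and cGMP was measured by enzyme immunoassay.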

The species named for test [2] is Rattus norvegicus. Briefly: Inhibition of soluble guanylyl cyclase in rat aortic smooth muscle cells assessed as inhibition of SNP-stimulated cGMP formation at 10 uM by immunoassay. The method in brief:
as §1

Test [3] is filed under the species Rattus norvegicus. Briefly: Inhibition of soluble guanylyl cyclase in rat aortic smooth muscle cells assessed as inhibition of SNP-stimulated cGMP formation by immunoassay. In a few lines:
as §1

The structures appear in SMILES notation. Calls of active or inactive are those of the source. The calls are words filed in the database; no cut-off is given here.

From ChEMBL document CHEMBL1159051, “Synthesis and biological evaluation of oxadiazole derivatives as inhibitors of soluble guanylyl cyclase” (Bioorg Med Chem, 2010) come the findings set out here.

In general, inhibition refers to the relative decrease from the control value, in per cent. Regarding `O=c1c2ccc(Cl)cc2nc2n1-c1ccccc1OC2`, the inhibition entry in the test filed under Rattus norvegicus [1] and in the test filed under Rattus norvegicus [2] was “Active” throughout.

On to `O=c1onc2n1-c1ncccc1OC2`, for which the inhibition entry in the test filed under Rattus norvegicus [1] and in the test listed under Rattus norvegicus [2] was “Active” throughout.

For `O=c1[nH]nc2n1-c1cc(Br)ccc1OC2`, in the test listed under Rattus norvegicus [3], the inhibition result is “inactive”.

Turning to `O=c1c2ccccc2nc2n1-c1cc(Br)ccc1OC2`, in the test filed under Rattus norvegicus [3], the inhibition entry is “inactive”.

For `O=c1c2ccccc2nc2n1-c1ccccc1OC2`, the inhibition result in the test filed under Rattus norvegicus [3] was “inactive”. As for `O=c1onc2cnc3ccccc3n12`, the inhibition was 85% in the test listed under Rattus norvegicus [1] and “Dose-dependent effect” in the test listed under Rattus norvegicus [3]. The inhibition result in the test listed under Rattus norvegicus [2] is “Active”.

Regarding `COc1ccc(-c2ccc3c(c2)-n2c(noc2=O)CO3)cc1`, the inhibition entry in the test filed under Rattus norvegicus [1] and in the test listed under Rattus norvegicus [2] was “Active” in each case. On to `O=c1onc2n1-c1cc(-c3cccc(C(F)(F)F)c3)ccc1OC2`, for which the inhibition result in the test listed under Rattus norvegicus [1] and in the test filed under Rattus norvegicus [2] was “Active” throughout. Turning to `O=C1c2ccccc2-n2c(noc2=O)[C@@H]2CCCN12`, in the test listed under Rattus norvegicus [3], the inhibition entry is “inactive”.
